Experiments:
Format in all cases: functional
Coptotermes formosanus [1] = assay: Termiticidal activity against Coptotermes formosanus placed on 0.01 % wt/wt compound treated filter paper assessed as termite mortality measured 11 days post compound exposure
Outline: (§1)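 Treated filter paper disks moistened with 100 µL water; 20 C. formosanus workers (third instar or greater) plus 1 soldier per dish from field colonies kept on spruce, ca. 100% RH, 26.6 °C. Daily mortality scored for 3 weeks; cumulative percent mortality from four replicates, each a different colony; water-only controls; ANOVA, protected Fisher LSD (P < 0.05) after arcsine square-root transform.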

Coptotermes formosanus [2] = assay: Termiticidal activity against Coptotermes formosanus placed on 0.1 % wt/wt compound treated filter paper assessed as termite mortality measured 6 days post compound exposure; outline: as §1
Coptotermes formosanus [3] = assay: Termiticidal activity against Coptotermes formosanus placed on 0.1 % wt/wt compound treated filter paper assessed as termite mortality measured 11 days post compound exposure; outline: as §1
Coptotermes formosanus [4] = assay: Antifeedant activity against Coptotermes formosanus placed on 0.01 % wt/wt compound treated filter paper assessed as filter paper consumption measured 21 days post compound exposure (reference value: 23.6 +/- 13.6 mg)
Coptotermes formosanus [5] = assay: Termiticidal activity against Coptotermes formosanus placed on 0.5 % wt/wt compound treated filter paper assessed as termite mortality measured 13 days post compound exposure; outline: as §1
Coptotermes formosanus [6] = assay: Termiticidal activity against Coptotermes formosanus placed on 0.5 % wt/wt compound treated filter paper assessed as termite mortality measured 9 days post compound exposure; outline: as §1
Coptotermes formosanus [7] = assay: Termiticidal activity against Coptotermes formosanus placed on 0.1 % wt/wt compound treated filter paper assessed as termite mortality measured 13 days post compound exposure; outline: as §1
Coptotermes formosanus [8] = assay: Termiticidal activity against Coptotermes formosanus placed on 0.5 % wt/wt compound treated filter paper assessed as termite mortality measured 6 days post compound exposure; outline: as §1
Coptotermes formosanus [9] = assay: Antifeedant activity against Coptotermes formosanus placed on 0.001 % wt/wt compound treated filter paper assessed as filter paper consumption measured 21 days post compound exposure (reference value: 23.6 +/- 13.6 mg)
Coptotermes formosanus [10] = assay: Termiticidal activity against Coptotermes formosanus placed on 0.1 % wt/wt compound treated filter paper assessed as termite mortality measured 21 days post compound exposure; outline: as §1
Coptotermes formosanus [11] = assay: Antifeedant activity against Coptotermes formosanus placed on 0.05 % wt/wt compound treated filter paper assessed as filter paper consumption measured 21 days post compound exposure (reference value: 23.6 +/- 13.6 mg)
Coptotermes formosanus [12] = assay: Termiticidal activity against Coptotermes formosanus placed on 0.001 % wt/wt compound treated filter paper assessed as termite mortality measured 13 days post compound exposure; outline: as §1
Coptotermes formosanus [13] = assay: Termiticidal activity against Coptotermes formosanus placed on 0.01 % wt/wt compound treated filter paper assessed as termite mortality measured 17 days post compound exposure; outline: as §1
Coptotermes formosanus [14] = assay: Termiticidal activity against Coptotermes formosanus placed on 0.05 % wt/wt compound treated filter paper assessed as termite mortality measured 21 days post compound exposure; outline: as §1
Coptotermes formosanus [15] = assay: Antifeedant activity against Coptotermes formosanus placed on 0.5 % wt/wt compound treated filter paper assessed as filter paper consumption measured 21 days post compound exposure (reference value: 23.6 +/- 13.6 mg)
Coptotermes formosanus [16] = assay: Termiticidal activity against Coptotermes formosanus placed on 0.1 % wt/wt compound treated filter paper assessed as termite mortality measured 9 days post compound exposure; outline: as §1
Coptotermes formosanus [17] = assay: Termiticidal activity against Coptotermes formosanus placed on 0.001 % wt/wt compound treated filter paper assessed as termite mortality measured 6 days post compound exposure; outline: as §1
Coptotermes formosanus [18] = assay: Termiticidal activity against Coptotermes formosanus placed on 0.001 % wt/wt compound treated filter paper assessed as termite mortality measured 11 days post compound exposure; outline: as §1
Coptotermes formosanus [19] = assay: Termiticidal activity against Coptotermes formosanus placed on 0.01 % wt/wt compound treated filter paper assessed as termite mortality measured 9 days post compound exposure; outline: as §1
Coptotermes formosanus [20] = assay: Termiticidal activity against Coptotermes formosanus placed on 0.05 % wt/wt compound treated filter paper assessed as termite mortality measured 13 days post compound exposure; outline: as §1
Coptotermes formosanus [21] = assay: Termiticidal activity against Coptotermes formosanus placed on 0.5 % wt/wt compound treated filter paper assessed as termite mortality measured 11 days post compound exposure; outline: as §1
Coptotermes formosanus [22] = assay: Termiticidal activity against Coptotermes formosanus placed on 0.05 % wt/wt compound treated filter paper assessed as termite mortality measured 9 days post compound exposure; outline: as §1
Coptotermes formosanus [23] = assay: Termiticidal activity against Coptotermes formosanus placed on 0.001 % wt/wt compound treated filter paper assessed as termite mortality measured 9 days post compound exposure; outline: as §1
Coptotermes formosanus [24] = assay: Termiticidal activity against Coptotermes formosanus placed on 0.5 % wt/wt compound treated filter paper assessed as termite mortality measured 17 days post compound exposure; outline: as §1
Coptotermes formosanus [25] = assay: Termiticidal activity against Coptotermes formosanus placed on 0.5 % wt/wt compound treated filter paper assessed as termite mortality measured 21 days post compound exposure; outline: as §1
Coptotermes formosanus [26] = assay: Termiticidal activity against Coptotermes formosanus placed on 0.01 % wt/wt compound treated filter paper assessed as termite mortality measured 13 days post compound exposure; outline: as §1
Coptotermes formosanus [27] = assay: Termiticidal activity against Coptotermes formosanus placed on 0.001 % wt/wt compound treated filter paper assessed as termite mortality measured 21 days post compound exposure; outline: as §1
Coptotermes formosanus [28] = assay: Termiticidal activity against Coptotermes formosanus placed on 0.01 % wt/wt compound treated filter paper assessed as termite mortality measured 6 days post compound exposure; outline: as §1
Coptotermes formosanus [29] = assay: Termiticidal activity against Coptotermes formosanus placed on 0.001 % wt/wt compound treated filter paper assessed as termite mortality measured 17 days post compound exposure; outline: as §1
Coptotermes formosanus [30] = assay: Termiticidal activity against Coptotermes formosanus placed on 0.5 % wt/wt compound treated filter paper assessed as termite mortality measured 3 days post compound exposure; outline: as §1
Coptotermes formosanus [31] = assay: Termiticidal activity against Coptotermes formosanus placed on 0.01 % wt/wt compound treated filter paper assessed as termite mortality measured 21 days post compound exposure; outline: as §1
Coptotermes formosanus [32] = assay: Termiticidal activity against Coptotermes formosanus placed on 0.05 % wt/wt compound treated filter paper assessed as termite mortality measured 11 days post compound exposure; outline: as §1
Coptotermes formosanus [33] = assay: Termiticidal activity against Coptotermes formosanus placed on 0.05 % wt/wt compound treated filter paper assessed as termite mortality measured 17 days post compound exposure; outline: as §1
Coptotermes formosanus [34] = assay: Antifeedant activity against Coptotermes formosanus placed on 0.1 % wt/wt compound treated filter paper assessed as filter paper consumption measured 21 days post compound exposure (reference value: 23.6 +/- 13.6 mg)
Coptotermes formosanus [35] = assay: Termiticidal activity against Coptotermes formosanus placed on 0.05 % wt/wt compound treated filter paper assessed as termite mortality measured 6 days post compound exposure; outline: as §1
Coptotermes formosanus [36] = assay: Termiticidal activity against Coptotermes formosanus placed on 0.1 % wt/wt compound treated filter paper assessed as termite mortality measured 17 days post compound exposure; outline: as §1

CC1=C(C)C(=O)C(Cl)=C(Cl)C1=O showed a mortality (Coptotermes formosanus [1]) of 3.8%, a mortality (Coptotermes formosanus [2]) of 1.3% and a mortality (Coptotermes formosanus [3]) of 30.4%. For the same compound, the Activity (Coptotermes formosanus [4]) was 25 mg, the mortality (Coptotermes formosanus [5]) was 100% and the mortality (Coptotermes formosanus [6]) was 100%. It also gave a mortality (Coptotermes formosanus [7]) of 41.3%, a mortality (Coptotermes formosanus [8]) of 100% and an Activity (Coptotermes formosanus [9]) of 17.5 mg. It also gave a mortality (Coptotermes formosanus [10]) of 68.8%, an Activity (Coptotermes formosanus [11]) of 18.3 mg and a mortality (Coptotermes formosanus [12]) of 26.3%. For the same compound, the mortality (Coptotermes formosanus [13]) was 10%, the mortality (Coptotermes formosanus [14]) was 5% and the Activity (Coptotermes formosanus [15]) was 3.2 mg. The mortality (Coptotermes formosanus [16]) was 26.3%, the mortality (Coptotermes formosanus [17]) was 1.3% and the mortality (Coptotermes formosanus [18]) was 6.8%. It also gave a mortality (Coptotermes formosanus [19]) of 3.8%, a mortality (Coptotermes formosanus [20]) of 5% and a mortality (Coptotermes formosanus [21]) of 100%. It also gave a mortality (Coptotermes formosanus [22]) of 1.3%, a mortality (Coptotermes formosanus [23]) of 2.5% and a mortality (Coptotermes formosanus [24]) of 100%. It also gave a mortality (Coptotermes formosanus [25]) of 100%, a mortality (Coptotermes formosanus [26]) of 7.5% and a mortality (Coptotermes formosanus [27]) of 27.5%. It also gave a mortality (Coptotermes formosanus [28]) of 3.8%, a mortality (Coptotermes formosanus [29]) of 26.3% and a mortality (Coptotermes formosanus [30]) of 100%. For the same compound, the mortality (Coptotermes formosanus [31]) was 10%, the mortality (Coptotermes formosanus [32]) was 3.4% and the mortality (Coptotermes formosanus [33]) was 5%. It also gave an Activity (Coptotermes formosanus [34]) of 13.1 mg, a mortality (Coptotermes formosanus [35]) of 0% and a mortality (Coptotermes formosanus [36]) of 60%.
